According to ChEMBL document CHEMBL5303300, “EUbOPEN Chemogenomics Library - Multiplex” (2023):
“And” between values parts separate entries of the source, which are not always exact repeats. Equal values may be shown once.

Tested on: Fibroblast
Assay: Multiplex assay against human fibroblast
Format: toxicity, cell-based
Settings: number of replicates 2
Procedure, shortened: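 Four dyes were applied at seeding to live cells: Hoechst33342, BioTracker Green Microtubule Cytoskeleton Dye, MitoTracker Red and Annexin V Alexa Fluor 680. Imaging after compound addition used a CQ1 microscope at 37°C and 5% CO2. CellPathfinder machine-learning gating then sorted cells into Hoechst high-intensity objects or normal cells, normal cells into healthy, pyknosed or fragmented nuclei, and pyknosed cells into mitotic or apoptotic, with tubulin, mitochondrial-mass and membrane-permeability phenotypes given as per cents of healthy-nucleus cells.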

[1] = 12 h, 1 µM, compound concentration 1 uM
[2] = 12 h, 10 µM, compound concentration 10 uM
[3] = 24 h, 1 µM, compound concentration 1 uM
[4] = 24 h, 10 µM, compound concentration 10 uM
[5] = 48 h, 1 µM, compound concentration 1 uM
[6] = 48 h, 10 µM, compound concentration 10 uM

## CCc1cnn2c(NCc3ccc[n+]([O-])c3)cc(N3CCCCC3CCO)nc12 (stereo not drawn)
[1]
  Population Apoptotic (%): 35% and 55%
  Population Fragmented Nuclei (%): 7% and 13%
  Population Healthy Nuclei (%): 73% and 62%
  Population Hoechst High Intensity Objects (%): 0%
  Population Membrane Permeable-Phenotype (%): 3% and 4%
  Population Mitochondria Different-Phenotype (%): 1% and 0%
  Population Mitotic Cells (%): 65% and 44%
  Population Normal (%): 100%
  Population Pyknosed Nuclei (%): 19% and 23%
  Population Tubulin-Different-Phenotype (%): 13% and 9%
  Total Cell Count: 209 and 219
[2]
  Population Apoptotic (%): 42% and 55%
  Population Fragmented Nuclei (%): 6% and 7%
  Population Healthy Nuclei (%): 75%
  Population Hoechst High Intensity Objects (%): 0%
  Population Membrane Permeable-Phenotype (%): 5% and 7%
  Population Mitochondria Different-Phenotype (%): 2% and 3%
  Population Mitotic Cells (%): 57% and 44%
  Population Normal (%): 99% and 100%
  Population Pyknosed Nuclei (%): 17% and 16%
  Population Tubulin-Different-Phenotype (%): 31% and 26%
  Total Cell Count: 191 and 174
[3]
  Population Apoptotic (%): 59% and 63%
  Population Fragmented Nuclei (%): 9% and 13%
  Population Healthy Nuclei (%): 68% and 67%
  Population Hoechst High Intensity Objects (%): 0%
  Population Membrane Permeable-Phenotype (%): 7% and 3%
  Population Mitochondria Different-Phenotype (%): 2% and 0%
  Population Mitotic Cells (%): 40% and 36%
  Population Normal (%): 100%
  Population Pyknosed Nuclei (%): 22% and 19%
  Population Tubulin-Different-Phenotype (%): 18% and 10%
  Total Cell Count: 188 and 213
[4]
  Population Apoptotic (%): 68% and 52%
  Population Fragmented Nuclei (%): 8% and 9%
  Population Healthy Nuclei (%): 77% and 75%
  Population Hoechst High Intensity Objects (%): 0%
  Population Membrane Permeable-Phenotype (%): 10% and 4%
  Population Mitochondria Different-Phenotype (%): 2% and 6%
  Population Mitotic Cells (%): 32% and 48%
  Population Normal (%): 100%
  Population Pyknosed Nuclei (%): 13% and 15%
  Population Tubulin-Different-Phenotype (%): 43% and 38%
  Total Cell Count: 181 and 162
[5]
  Population Apoptotic (%): 65% and 64%
  Population Fragmented Nuclei (%): 9% and 12%
  Population Healthy Nuclei (%): 55% and 61%
  Population Hoechst High Intensity Objects (%): 0%
  Population Membrane Permeable-Phenotype (%): 8% and 9%
  Population Mitochondria Different-Phenotype (%): 0% and 3%
  Population Mitotic Cells (%): 34% and 35%
  Population Normal (%): 100% and 99%
  Population Pyknosed Nuclei (%): 35% and 26%
  Population Tubulin-Different-Phenotype (%): 15% and 17%
  Total Cell Count: 188 and 216
[6]
  Population Apoptotic (%): 73% and 63%
  Population Fragmented Nuclei (%): 11% and 6%
  Population Healthy Nuclei (%): 63%
  Population Hoechst High Intensity Objects (%): 0%
  Population Membrane Permeable-Phenotype (%): 14% and 20%
  Population Mitochondria Different-Phenotype (%): 1% and 4%
  Population Mitotic Cells (%): 26% and 36%
  Population Normal (%): 100% and 99%
  Population Pyknosed Nuclei (%): 25% and 29%
  Population Tubulin-Different-Phenotype (%): 43% and 41%
  Total Cell Count: 179 and 149

## COc1cccc(Cn2cc(C(=O)Nc3ccc(C)c(S(=O)(=O)N4CCOCC4)c3)c(-c3ccc(C)cc3)n2)c1
[1]
  Population Apoptotic (%): 48% and 37%
  Population Fragmented Nuclei (%): 7% and 6%
  Population Healthy Nuclei (%): 65% and 67%
  Population Hoechst High Intensity Objects (%): 0% and 1%
  Population Membrane Permeable-Phenotype (%): 13% and 10%
  Population Mitochondria Different-Phenotype (%): 2% and 3%
  Population Mitotic Cells (%): 51% and 62%
  Population Normal (%): 100% and 98%
  Population Pyknosed Nuclei (%): 26% and 27%
  Population Tubulin-Different-Phenotype (%): 44% and 39%
  Total Cell Count: 152 and 203
[2]
  Population Apoptotic (%): 39% and 45%
  Population Fragmented Nuclei (%): 6% and 7%
  Population Healthy Nuclei (%): 63% and 53%
  Population Hoechst High Intensity Objects (%): 0% and 1%
  Population Membrane Permeable-Phenotype (%): 21% and 28%
  Population Mitochondria Different-Phenotype (%): 2% and 1%
  Population Mitotic Cells (%): 60% and 54%
  Population Normal (%): 100% and 98%
  Population Pyknosed Nuclei (%): 29% and 38%
  Population Tubulin-Different-Phenotype (%): 93% and 85%
  Total Cell Count: 191 and 229
[3]
  Population Apoptotic (%): 57% and 42%
  Population Fragmented Nuclei (%): 9% and 10%
  Population Healthy Nuclei (%): 64% and 59%
  Population Hoechst High Intensity Objects (%): 0%
  Population Membrane Permeable-Phenotype (%): 13% and 9%
  Population Mitochondria Different-Phenotype (%): 1% and 3%
  Population Mitotic Cells (%): 42% and 57%
  Population Normal (%): 100%
  Population Pyknosed Nuclei (%): 25% and 30%
  Population Tubulin-Different-Phenotype (%): 44% and 38%
  Total Cell Count: 162 and 205
[4]
  Population Apoptotic (%): 66% and 67%
  Population Fragmented Nuclei (%): 9%
  Population Healthy Nuclei (%): 70% and 57%
  Population Hoechst High Intensity Objects (%): 0% and 1%
  Population Membrane Permeable-Phenotype (%): 14% and 20%
  Population Mitochondria Different-Phenotype (%): 2% and 7%
  Population Mitotic Cells (%): 33% and 32%
  Population Normal (%): 100% and 98%
  Population Pyknosed Nuclei (%): 19% and 32%
  Population Tubulin-Different-Phenotype (%): 90% and 84%
  Total Cell Count: 199 and 219
[5]
  Population Apoptotic (%): 73% and 64%
  Population Fragmented Nuclei (%): 13% and 11%
  Population Healthy Nuclei (%): 65% and 67%
  Population Hoechst High Intensity Objects (%): 0%
  Population Membrane Permeable-Phenotype (%): 6% and 9%
  Population Mitochondria Different-Phenotype (%): 1% and 2%
  Population Mitotic Cells (%): 26% and 35%
  Population Normal (%): 100% and 99%
  Population Pyknosed Nuclei (%): 21% and 20%
  Population Tubulin-Different-Phenotype (%): 34%
  Total Cell Count: 178 and 191
[6]
  Population Apoptotic (%): 75%
  Population Fragmented Nuclei (%): 15% and 17%
  Population Healthy Nuclei (%): 69% and 58%
  Population Hoechst High Intensity Objects (%): 0% and 1%
  Population Membrane Permeable-Phenotype (%): 25% and 23%
  Population Mitochondria Different-Phenotype (%): 1% and 5%
  Population Mitotic Cells (%): 25%
  Population Normal (%): 100% and 98%
  Population Pyknosed Nuclei (%): 15% and 23%
  Population Tubulin-Different-Phenotype (%): 89% and 83%
  Total Cell Count: 210 and 238

## Cn1ncc(NC(=O)c2nc(-c3c(F)cccc3F)sc2N)c1N1CC[C@@H](N)[C@H](F)CC1
[1]
  Population Apoptotic (%): 60% and 38%
  Population Fragmented Nuclei (%): 18%
  Population Healthy Nuclei (%): 67% and 74%
  Population Mitotic Cells (%): 40%
  Population Normal (%): 100% and 99%
  Population Tubulin-Different-Phenotype (%): 14% and 8%
  Total Cell Count: 170 and 268
[2]
  Population Apoptotic (%): 26% and 21%
  Population Fragmented Nuclei (%): 35%
  Population Healthy Nuclei (%): 48% and 47%
  Population Mitotic Cells (%): 73% and 78%
  Population Normal (%): 100%
  Population Tubulin-Different-Phenotype (%): 34% and 25%
  Total Cell Count: 307 and 502
[3]
  Population Apoptotic (%): 65% and 54%
  Population Fragmented Nuclei (%): 15%
  Population Healthy Nuclei (%): 65% and 73%
  Population Mitotic Cells (%): 34% and 45%
  Population Normal (%): 100%
  Population Tubulin-Different-Phenotype (%): 13% and 7%
  Total Cell Count: 172 and 273
[4]
  Population Apoptotic (%): 27% and 21%
  Population Fragmented Nuclei (%): 48% and 56%
  Population Healthy Nuclei (%): 43% and 38%
  Population Mitotic Cells (%): 72% and 78%
  Population Normal (%): 100% and 99%
  Population Tubulin-Different-Phenotype (%): 38% and 31%
  Total Cell Count: 456 and 659
[5]
  Population Apoptotic (%): 80% and 51%
  Population Fragmented Nuclei (%): 20%
  Population Healthy Nuclei (%): 63% and 69%
  Population Mitotic Cells (%): 20% and 48%
  Population Normal (%): 100%
  Total Cell Count: 193 and 286
[6]
  Population Apoptotic (%): 66% and 54%
  Population Fragmented Nuclei (%): 52% and 60%
  Population Healthy Nuclei (%): 45% and 38%
  Population Mitotic Cells (%): 45%
  Population Normal (%): 100%
  Population Tubulin-Different-Phenotype (%): 43% and 27%
  Total Cell Count: 604 and 928

## CNC(=O)c1c(F)cccc1Nc1nc(Nc2cc3c(cc2OC)CCN3C(=O)CN(C)C)nc2[nH]ccc12
[1]
  Population Apoptotic (%): 26% and 33%
  Population Fragmented Nuclei (%): 9% and 14%
  Population Healthy Nuclei (%): 66% and 70%
  Population Hoechst High Intensity Objects (%): 0%
  Population Membrane Permeable-Phenotype (%): 6% and 2%
  Population Mitochondria Different-Phenotype (%): 0% and 3%
  Population Mitotic Cells (%): 73% and 66%
  Population Normal (%): 100% and 99%
  Population Pyknosed Nuclei (%): 24% and 14%
  Population Tubulin-Different-Phenotype (%): 7% and 20%
  Total Cell Count: 166 and 190
[2]
  Population Apoptotic (%): 61% and 48%
  Population Fragmented Nuclei (%): 11% and 13%
  Population Healthy Nuclei (%): 16% and 26%
  Population Hoechst High Intensity Objects (%): 0%
  Population Membrane Permeable-Phenotype (%): 34% and 21%
  Population Mitochondria Different-Phenotype (%): 3%
  Population Mitotic Cells (%): 38% and 51%
  Population Normal (%): 100%
  Population Pyknosed Nuclei (%): 72% and 59%
  Population Tubulin-Different-Phenotype (%): 80% and 51%
  Total Cell Count: 162 and 196
[3]
  Population Apoptotic (%): 27% and 47%
  Population Fragmented Nuclei (%): 11% and 9%
  Population Healthy Nuclei (%): 67% and 80%
  Population Hoechst High Intensity Objects (%): 0%
  Population Membrane Permeable-Phenotype (%): 2% and 1%
  Population Mitochondria Different-Phenotype (%): 0% and 4%
  Population Mitotic Cells (%): 72% and 52%
  Population Normal (%): 100% and 99%
  Population Pyknosed Nuclei (%): 20% and 10%
  Total Cell Count: 159 and 167
[4]
  Population Apoptotic (%): 70% and 79%
  Population Fragmented Nuclei (%): 16% and 11%
  Population Healthy Nuclei (%): 18% and 17%
  Population Hoechst High Intensity Objects (%): 1% and 0%
  Population Membrane Permeable-Phenotype (%): 72% and 73%
  Population Mitochondria Different-Phenotype (%): 6% and 7%
  Population Mitotic Cells (%): 29% and 20%
  Population Normal (%): 98% and 99%
  Population Pyknosed Nuclei (%): 64% and 71%
  Population Tubulin-Different-Phenotype (%): 75% and 65%
  Total Cell Count: 159 and 152
[5]
  Population Apoptotic (%): 58% and 81%
  Population Fragmented Nuclei (%): 13% and 15%
  Population Healthy Nuclei (%): 73% and 76%
  Population Hoechst High Intensity Objects (%): 0%
  Population Membrane Permeable-Phenotype (%): 2% and 1%
  Population Mitochondria Different-Phenotype (%): 0%
  Population Mitotic Cells (%): 41% and 18%
  Population Normal (%): 100%
  Population Pyknosed Nuclei (%): 13% and 8%
  Population Tubulin-Different-Phenotype (%): 3% and 5%
  Total Cell Count: 178 and 200
[6]
  Population Apoptotic (%): 90% and 93%
  Population Fragmented Nuclei (%): 37% and 31%
  Population Healthy Nuclei (%): 20% and 24%
  Population Hoechst High Intensity Objects (%): 0%
  Population Membrane Permeable-Phenotype (%): 75% and 48%
  Population Mitochondria Different-Phenotype (%): 3% and 0%
  Population Mitotic Cells (%): 9% and 6%
  Population Normal (%): 100% and 99%
  Population Pyknosed Nuclei (%): 41% and 43%
  Population Tubulin-Different-Phenotype (%): 62% and 57%
  Total Cell Count: 158 and 145
